Data set [1] in a line: Lipophilicity, log D of the compound by chromatographic analysis. Format: physicochemical. The method, boiled down: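 Lipophilicity was measured chromatographically and reported as ChromLogD; ≥6 replicates.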
Data set [2] relates to Huh-7. The data set can be described thus: Cytotoxicity against human HuH7 cells at 50 uM after 2 days by Cell Titer Glo assay. It counts as cell-based. The following applies: huh-7, 48 h. Summed up:
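Huh7 cells were exposed to compound at 50 μM for 2 days and scored for cellular toxicity.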
(In general: Cellular ATP, detected with luciferase, serves as a proxy for viable cell number.)

Data set [3] relates to Hepatitis C virus. Nature of the data set: Antiviral activity against Hepatitis C virus genotype 1b expressing NS4B V105M mutant infected in human HuH7 cells after 48 hrs by luciferase reporter gene assay. Format: functional, organism-based, Hepacivirus hominis. The conditions noted are these: Huh-7, 48 h. On the technique in general: Reporter assays use an easily measured gene product as a stand-in for the process of interest.

Data set [4] has as its system Hepatitis C virus. Nature of the data set: Antiviral activity against Hepatitis C virus genotype 1b expressing NS4B H94N mutant infected in human HuH7 cells after 48 hrs by luciferase reporter gene assay. Format: functional, organism-based, Hepacivirus hominis. The conditions noted are these: Huh-7, 48 h.
Data set [5] deals with Hepatitis C virus. The data set can be described thus: Antiviral activity against Hepatitis C virus genotype 1b infected in human HuH7 cells after 48 hrs by luciferase reporter gene assay. It counts as functional, organism-based, Hepacivirus hominis. The following applies: Huh-7, 48 h.
The test system of data set [6] is Hepatitis C virus. Nature of the data set: Antiviral activity against Hepatitis C virus genotype 1a infected in human HuH7 cells after 48 hrs by luciferase reporter gene assay. The conditions noted are these: subtype 1a, Huh-7, 48 h. It counts as functional, organism-based, Hepacivirus hominis.
Data set [7] in a line: Displacement of [3H]-3-(1-(3-chloro-6-isopropyl-8-(trifluoromethyl)imidazo[1,2-a]pyridine-2-carbonyl)piperidin-4-yl)oxazolidin-2-one from HCV genotype 1b C-terminal His-tagged NS4B (1 to 261 aa) expressed in baculovirus infected SF9 cells after overnight incubation. The arrangement: species or system Hepatitis C virus subtype 1b. (In general: Loss of bound radioactivity is the signal in a displacement assay; it reports binding, not function.)

The subject of data set [8] is Rattus norvegicus. The data set can be described thus: Prodrug conversion in CD rat assessed as 4-(3-chloro-6-cyclopropyl-8-(trifluoromethyl)imidazo[1,2-a]pyridine-2-carbonyl)-1-((trans)-4-hydroxycyclohexyl)piperazin-2-one level at 300 mg/kg, po. The following applies: in vivo. Format: ADME, organism-based. More on the design: dose 300 mg/kg, route oral. Summed up: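 CD rats were given a single oral dose of 300 mg/kg of parent suspension or of prodrug. Plasma was assayed for the parent drug and for uncleaved prodrug.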

Data set [9] has as its system Hepatitis C virus. Nature of the data set: Antiviral activity against wild-type Hepatitis C virus genotype 1a infected in PXB mouse assessed as log reduction in viral mRNA titer at 100 mg/kg, po bid every 12 hrs for 7 days relative to control. Format: functional, Hepacivirus hominis, subtype 1a. Summed up: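 PXB mice were infected with HCV genotype 1a wild-type virus and treated 5−8 weeks later (n = 4/group). Oral dosing b.i.d. for 7 days: prodrug at 10 or 30 mg/kg, or positive control at 100 mg/kg. Serum HCV RNA titers (viral load) were followed over the course of dosing.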

Where only a bound is given, the exact number is not on record here.

A word on the chromatographic logD: it is a lipophilicity value derived from retention on a column. One may read the EC50 as the concentration needed to bring the measured effect to its halfway point. The low end stands for greater potency, the high end for weaker potency. In general, IC50 refers to the midpoint of a concentration-inhibition curve.

As for `Cn1c(C(=O)N2CCN([C@H]3CC[C@H](O)CC3)C(=O)C2)nc2c(C(F)(F)F)cc(C3CC3)cc21`, the chromatographic logD in data set [1] worked out at 4.3. Further, the Activity result in [2] is “Non-toxic”. Moreover, the EC50 in [3] was 230 nM; in data set [4] it was 150 nM; in [5] it was 3 nM; in [6], 0.5 nM. In [7], this molecule registered an IC50 of 24 nM.
For the molecule `CCC(=O)O[C@H]1CC[C@H](N2CCN(C(=O)c3nc4c(C(F)(F)F)cc(C5CC5)cn4c3Cl)CC2=O)CC1`, the Stability entry in [8] is given as “Stable”.
For the molecule `O=C(c1nc2c(C(F)(F)F)cc(C3CC3)cn2c1Cl)N1CCN([C@@H]2C[C@H]3C[C@H]3C2)C(=O)C1`, the EC50 came to 59 nM in data set [3], 20 nM in data set [4], 1 nM in data set [5] and 1.4 nM in [6]. Further, in [7], the IC50 was found to be 58 nM.
For `O=C(c1nc2c(C(F)(F)F)cc(C3CC3)cn2c1Cl)N1CCC(N2CCOC2=O)CC1`, in that order: > 1000 nM, 370 nM, 12 nM, 8.3 nM and 76 nM.
`O=C(c1nn2c(C(F)(F)F)cc(C3CC3)cc2c1Cl)N1CCN([C@@H]2C[C@@H]3C[C@@H]3[C@@H]2O)C(=O)C1`: the EC50 in [3] is > 1000 nM; in [4], > 1000 nM; in data set [5], 19 nM; in [6], 95 nM. In [7], the IC50 is 23 nM.
Consider `O=C(c1nn2c(C(F)(F)F)cc(C3CC3)cc2c1Cl)N1CCC(N2CCOC2=O)CC1`, for which the EC50 was 370 nM in data set [3], 94 nM in data set [4], 5 nM in [5] and 2 nM in data set [6]. In data set [7], the IC50 was 37 nM.
For `O=C(c1nn2c(C(F)(F)F)cc(C3CC3)cc2c1Cl)N1CCN([C@@H]2C[C@H]3C[C@H]3[C@H]2O)C(=O)C1`, in that order: 65 nM, 38 nM, 2.3 nM, 4 nM and 23 nM.
For `O=C(c1nc2c(C(F)(F)F)cc(C3CC3)cn2c1Cl)N1CCN(C(=O)[C@H]2C[C@H](O)C2)CC1`, in that order: > 1000 nM, 720 nM, 19 nM, 6.3 nM and 100 nM.
`O=C(c1nn2c(C(F)(F)F)cc(C3CC3)cc2c1Cl)N1CCC2(OCC3(CC3)CO2)C(O)C1` (racemic): the EC50 amounted to 250 nM in data set [3], 39 nM in data set [4], 1.9 nM in data set [5] and 4 nM in [6]. This molecule also gave an IC50 in [7] of 10 nM.
Molecule `O=C(c1nn2c(C(F)(F)F)cc(C3CC3)cc2c1Cl)N1CCN([C@H]2CC[C@H](O)CC2)C(=O)C1` displayed a chromatographic logD in data set [1] of 4.1. In addition, the Activity result in data set [2] is “Non-toxic”. The EC50 in [3] turned out to be 310 nM; in data set [4], 32 nM; in [5] it was 2 nM; in data set [6], 0.3 nM. In addition, in data set [7], the IC50 came to 12 nM.
With `O=C(O)COCC(=O)O[C@H]1CC[C@H](N2CCN(C(=O)c3nc4c(C(F)(F)F)cc(C5CC5)cn4c3Cl)CC2=O)CC1`, the Stability entry in [8] was “Stable”.
Turning to `O=C(CO)O[C@H]1CC[C@H](N2CCN(C(=O)c3nc4c(C(F)(F)F)cc(C5CC5)cn4c3Cl)CC2=O)CC1`, in [8], the Stability result is reported as “Stable”.
Turning to `O=C(c1nn2c(C(F)(F)F)cc(C3CC3)cc2c1Cl)N1CCN(C(=O)[C@H]2C[C@H](O)C2)CC1`, the EC50 in data set [3] is > 1000 nM; in data set [4], 330 nM; in [5], 8.3 nM; in data set [6], 2 nM. For the same molecule, the IC50 in data set [7] is < 40 nM.
For `O=C(c1nn2c(C(F)(F)F)cc(C3CC3)cc2c1Cl)N1CCN([C@@H]2C[C@H]3C[C@H]3[C@@H]2O)C(=O)C1`, in that order: 400 nM, 64 nM, 4.9 nM, 7.9 nM and 18 nM.
Turning to `CNC(=O)c1c(-c2ccc(F)cc2)oc2cc(N(CCO)S(C)(=O)=O)c(C3CC3)cc12` [NESBUVIR], in [9], the FC is 2.2.
In the case of `CN(C)CC(=O)O[C@H]1CC[C@H](N2CCN(C(=O)c3nc4c(C(F)(F)F)cc(C5CC5)cn4c3Cl)CC2=O)CC1`, in data set [8], the Stability entry was “Stable”.
Take `O=C(c1nc2c(C(F)(F)F)cc(C3CC3)cn2c1Cl)N1CCC2(OCC3(CC3)CO2)C(O)C1` (racemic): the EC50 is 770 nM in data set [3], 230 nM in data set [4], 4.3 nM in [5] and 14 nM in data set [6]. Moreover, the IC50 in [7] turned out to be 28 nM.
The like results for `O=C(c1nn2c(C(F)(F)F)cc(C3CC3)cc2c1Cl)N1CCN([C@H]2C[C@H]3C[C@H]3[C@H]2O)C(=O)C1` were, in that order, > 1000 nM, > 1000 nM, 30 nM, 120 nM and 16 nM.
On to `O=C(c1nn2c(C(F)(F)F)cc(C3CC3)cc2c1Cl)N1CCN([C@H]2C[C@@H]3C[C@@H]3[C@H]2O)C(=O)C1`, for which the EC50 in [3] was > 1000 nM; in [4], > 1000 nM; in data set [5], 14 nM; in data set [6], 41 nM. The IC50 in data set [7] is 18 nM.
As to `O=C(c1oc2c(C(F)(F)F)cc(C3CC3)cc2c1Cl)N1CCN([C@H]2CC[C@H](O)CC2)C(=O)C1`, in [1], the chromatographic logD amounted to 5.1. Moreover, the Activity result in [2] is listed as “Non-toxic”. Moreover, the EC50 was found to be 110 nM in [3], 22 nM in data set [4], 0.8 nM in data set [5] and 0.09 nM in [6]. For the same molecule, in data set [7], the IC50 was 4 nM.
